Measurements reported in ChEMBL document CHEMBL3351667, “A chemical tuned strategy to develop novel irreversible EGFR-TK inhibitors with improved safety and pharmacokinetic profiles” (J Med Chem, 2014).

Tests used:
[1] = target: Epidermal growth factor receptor (Homo sapiens, UniProt P00533, T790M); format: protein assay
hERG (KCNH2) [2] = target: T1, hERG (KCNH2) (Homo sapiens, UniProt Q12809); experiment: Inhibition of human ERG assessed as reduction in channel currents at 10 uM
NCI-H1975 [3] = experiment: cells; format: functional, cell-based; conditions: Homo sapiens, NCI-H1975, 48 h
A-431 = experiment: cells; format: functional, cell-based; conditions: Homo sapiens, A-431, 48 h
[4] = target: Receptor tyrosine-protein kinase erbB-2 (Homo sapiens, UniProt P04626); experiment: Inhibition of wild type HER2 (unknown origin) incubated for 5 mins by HTRF assay
hERG (KCNH2) [5] = target: T1, hERG (KCNH2); experiment: Inhibition of human ERG assessed as reduction in channel currents at 1 uM
SW-620 = experiment: Growth inhibition of human SW620 cells at 5 uM; format: functional; conditions: read-out: GI
[6] = target: Epidermal growth factor receptor (Homo sapiens, UniProt P00533);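 also: inhibition of wild-type EGFR read out by HTRF, with a 5 min incubation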
[7] = Ratio of drug level in brain to plasma in BALB/c mouse at 30 mg/kg, po after 6 hrs by LC/MS/MS method; format: ADME, organism-based; design: dose 30 mg/kg, route oral; conditions: read-out: BPR
Summary of the method: (§1)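 BALB/c mice received a single oral dose of 30 mg/kg. Drug concentrations in lung, brain and plasma were measured at multiple time points over 6 h. Mean tissue levels are expressed as a lung/plasma/brain ratio, with plasma set to 1.0.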

[8] = Apparent clearance in BALB/c mouse at 10 mg/kg, po after 24 hrs by LC/MS/MS method; format: ADME, organism-based; design: dose 10 mg/kg, route oral; conditions: BALB/c, in vivo, read-out: CL(app)
[9] = Intrinsic clearance in human liver microsomes assessed per mg protein at 1 uM in presence of NADPH after 0.5 to 30 mins by LC/MS/MS method; format: ADME; conditions: read-out: CLH
[10] = Cmax in BALB/c mouse at 10 mg/kg, po after 24 hrs by LC/MS/MS method; format: ADME, organism-based; design: dose 10 mg/kg, route oral; conditions: in vivo
[11] = Oral bioavailability in BALB/c mouse at 10 mg/kg after 24 hrs by LC/MS/MS method; format: ADME, organism-based; conditions: in vivo
[12] = Intrinsic clearance in mouse liver microsomes assessed per mg protein at 1 uM in presence of NADPH after 0.5 to 30 mins by LC/MS/MS method; format: ADME; conditions: read-out: CLH
[13] = AUC (0 to infinity) in BALB/c mouse at 10 mg/kg, po after 24 hrs by LC/MS/MS method; format: ADME, organism-based, Plasma; design: dose 10 mg/kg, route oral, time infinity; conditions: BALB/c, plasma
Cytochrome P450 2C19 = Cytochrome P450 2C19 (Homo sapiens, UniProt P33261); experiment: Inhibition of CYP2C19 in human hepatic microsomes after 20 mins by LC/MS/MS method; format: ADME, Liver
NCI-H1975 [14] = experiment: Antitumor activity against human NCI-H1975 cells xenografted in nude mouse assessed as reduction in tumor growth at 30 mg/kg/day, ig relative to untreated control; format: functional; conditions: route intragastric
[15] = Ratio of drug level in lung to plasma in BALB/c mouse at 30 mg/kg, po after 6 hrs by LC/MS/MS method; format: ADME, organism-based; design: dose 30 mg/kg, route oral
Summary of the method: as §1

[16] = Intrinsic clearance in monkey liver microsomes assessed per mg protein at 1 uM in presence of NADPH after 0.5 to 30 mins by LC/MS/MS method; format: ADME, Macaca mulatta; conditions: rhesus monkey, read-out: CLH
Mus musculus = experiment: Apparent volume of distribution in BALB/c mouse at 10 mg/kg, po after 24 hrs by LC/MS/MS method; format: ADME, organism-based; design: dose 10 mg/kg, route oral; conditions: in vivo
[17] = Intrinsic clearance in dog liver microsomes assessed per mg protein at 1 uM in presence of NADPH after 0.5 to 30 mins by LC/MS/MS method; format: ADME, Canis lupus familiaris; conditions: read-out: CLH
Cytochrome P450 2C9 = Cytochrome P450 2C9 (Homo sapiens, UniProt P11712); experiment: Inhibition of CYP2C9 in human hepatic microsomes after 20 mins by LC/MS/MS method; format: ADME, Liver
Cytochrome P450 3A4 = Cytochrome P450 3A4 (Homo sapiens, UniProt P08684); experiment: Inhibition of CYP3A4 in human hepatic microsomes after 20 mins by LC/MS/MS method; format: ADME, Liver
Cytochrome P450 1A2 = target: T2, Cytochrome P450 1A2 (Homo sapiens, UniProt P05177); experiment: Inhibition of CYP1A2 in human hepatic microsomes after 20 mins by LC/MS/MS method; format: ADME, Liver
T2 sequence (P05177 whole entry): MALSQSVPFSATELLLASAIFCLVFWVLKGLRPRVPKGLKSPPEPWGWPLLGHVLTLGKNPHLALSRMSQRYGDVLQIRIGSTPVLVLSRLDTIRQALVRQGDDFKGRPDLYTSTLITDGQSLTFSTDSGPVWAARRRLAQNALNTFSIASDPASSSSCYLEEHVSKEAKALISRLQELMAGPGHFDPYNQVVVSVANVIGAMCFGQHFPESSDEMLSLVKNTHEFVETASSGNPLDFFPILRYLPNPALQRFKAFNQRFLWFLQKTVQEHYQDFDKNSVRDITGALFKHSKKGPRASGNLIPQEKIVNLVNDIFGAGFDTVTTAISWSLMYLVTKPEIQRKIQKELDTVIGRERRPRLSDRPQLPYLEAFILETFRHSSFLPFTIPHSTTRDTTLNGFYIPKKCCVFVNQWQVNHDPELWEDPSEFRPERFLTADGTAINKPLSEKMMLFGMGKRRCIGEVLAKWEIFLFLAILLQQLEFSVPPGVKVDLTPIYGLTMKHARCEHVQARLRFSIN

[18] = Intrinsic clearance in rat liver microsomes assessed per mg protein at 1 uM in presence of NADPH after 0.5 to 30 mins by LC/MS/MS method; format: ADME; conditions: read-out: CLH
Cytochrome P450 2D6 = Cytochrome P450 2D6 (Homo sapiens, UniProt P10635); experiment: Inhibition of CYP2D6 in human hepatic microsomes after 20 mins by LC/MS/MS method; format: ADME, Liver
NCI-H1975 [19] = experiment: Antitumor activity against human NCI-H1975 cells xenografted in nude mouse assessed as reduction in tumor growth at 60 mg/kg/day, ig relative to untreated control; format: functional; conditions: route intragastric
NCI-H1975 [20] = experiment: Antitumor activity against human NCI-H1975 cells xenografted in nude mouse assessed as reduction in tumor growth at 15 mg/kg/day, ig relative to untreated control; format: functional; conditions: route intragastric
NCI-H1975 [21] = experiment: Antitumor activity against human NCI-H1975 cells xenografted in nude mouse assessed as reduction in tumor growth at 15 to 60 mg/kg/day, ig relative to untreated control; format: functional, organism-based
NCI-H1975 [22] = experiment: Toxicity in human NCI-H1975 cells xenografted nude mouse assessed as induction of mortality at 30 mg/kg/day, ig; format: organism-based; design: route intragastric; conditions: in vivo, po
Summary of the method: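 H1975 NSCLC xenografts set up by subcutaneous inoculation of 3.0 × 10⁷ cells into nude mice. Dosing began at mean tumour size 50−150 mm³. Randomised mice received compound by ig gavage […] for 9 days. Vehicle control was 0.5% CMC-Na + 0.4% Tween80 at 10 mL/kg. Mortality and body weight were monitored during treatment.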

T1 sequence (Q12809 whole entry): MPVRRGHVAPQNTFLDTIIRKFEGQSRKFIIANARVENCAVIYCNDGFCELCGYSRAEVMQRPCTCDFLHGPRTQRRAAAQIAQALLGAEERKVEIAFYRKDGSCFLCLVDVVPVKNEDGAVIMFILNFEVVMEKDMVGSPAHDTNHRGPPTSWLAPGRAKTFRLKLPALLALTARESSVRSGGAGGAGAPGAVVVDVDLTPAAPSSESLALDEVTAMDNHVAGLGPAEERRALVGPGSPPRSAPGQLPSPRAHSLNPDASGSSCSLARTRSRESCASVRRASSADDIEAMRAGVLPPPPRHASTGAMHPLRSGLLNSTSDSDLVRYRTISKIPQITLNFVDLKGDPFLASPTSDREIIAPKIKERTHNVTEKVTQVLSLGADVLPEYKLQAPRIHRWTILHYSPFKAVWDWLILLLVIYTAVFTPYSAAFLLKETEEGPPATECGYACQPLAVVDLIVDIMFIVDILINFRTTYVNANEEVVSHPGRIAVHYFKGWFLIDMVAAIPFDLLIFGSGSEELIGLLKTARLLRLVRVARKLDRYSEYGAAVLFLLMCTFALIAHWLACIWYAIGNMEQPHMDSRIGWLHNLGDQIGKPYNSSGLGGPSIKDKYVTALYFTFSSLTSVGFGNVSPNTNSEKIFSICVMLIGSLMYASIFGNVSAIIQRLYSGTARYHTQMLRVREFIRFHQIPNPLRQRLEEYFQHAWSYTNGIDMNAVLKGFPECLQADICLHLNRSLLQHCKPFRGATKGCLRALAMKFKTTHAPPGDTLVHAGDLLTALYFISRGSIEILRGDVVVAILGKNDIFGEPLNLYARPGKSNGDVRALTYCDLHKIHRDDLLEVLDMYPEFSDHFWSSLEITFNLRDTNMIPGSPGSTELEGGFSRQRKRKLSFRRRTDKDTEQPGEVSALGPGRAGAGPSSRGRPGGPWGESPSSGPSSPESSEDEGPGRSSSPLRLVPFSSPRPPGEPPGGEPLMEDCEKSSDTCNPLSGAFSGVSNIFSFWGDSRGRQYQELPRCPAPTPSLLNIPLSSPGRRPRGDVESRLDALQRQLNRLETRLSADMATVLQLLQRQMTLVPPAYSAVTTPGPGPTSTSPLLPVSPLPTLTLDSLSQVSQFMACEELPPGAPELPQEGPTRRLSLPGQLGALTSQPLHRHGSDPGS
Epidermal growth factor receptor (Homo sapiens, UniProt P00533, T790M), sequence (P00533 25-1210 T790M limits assumed): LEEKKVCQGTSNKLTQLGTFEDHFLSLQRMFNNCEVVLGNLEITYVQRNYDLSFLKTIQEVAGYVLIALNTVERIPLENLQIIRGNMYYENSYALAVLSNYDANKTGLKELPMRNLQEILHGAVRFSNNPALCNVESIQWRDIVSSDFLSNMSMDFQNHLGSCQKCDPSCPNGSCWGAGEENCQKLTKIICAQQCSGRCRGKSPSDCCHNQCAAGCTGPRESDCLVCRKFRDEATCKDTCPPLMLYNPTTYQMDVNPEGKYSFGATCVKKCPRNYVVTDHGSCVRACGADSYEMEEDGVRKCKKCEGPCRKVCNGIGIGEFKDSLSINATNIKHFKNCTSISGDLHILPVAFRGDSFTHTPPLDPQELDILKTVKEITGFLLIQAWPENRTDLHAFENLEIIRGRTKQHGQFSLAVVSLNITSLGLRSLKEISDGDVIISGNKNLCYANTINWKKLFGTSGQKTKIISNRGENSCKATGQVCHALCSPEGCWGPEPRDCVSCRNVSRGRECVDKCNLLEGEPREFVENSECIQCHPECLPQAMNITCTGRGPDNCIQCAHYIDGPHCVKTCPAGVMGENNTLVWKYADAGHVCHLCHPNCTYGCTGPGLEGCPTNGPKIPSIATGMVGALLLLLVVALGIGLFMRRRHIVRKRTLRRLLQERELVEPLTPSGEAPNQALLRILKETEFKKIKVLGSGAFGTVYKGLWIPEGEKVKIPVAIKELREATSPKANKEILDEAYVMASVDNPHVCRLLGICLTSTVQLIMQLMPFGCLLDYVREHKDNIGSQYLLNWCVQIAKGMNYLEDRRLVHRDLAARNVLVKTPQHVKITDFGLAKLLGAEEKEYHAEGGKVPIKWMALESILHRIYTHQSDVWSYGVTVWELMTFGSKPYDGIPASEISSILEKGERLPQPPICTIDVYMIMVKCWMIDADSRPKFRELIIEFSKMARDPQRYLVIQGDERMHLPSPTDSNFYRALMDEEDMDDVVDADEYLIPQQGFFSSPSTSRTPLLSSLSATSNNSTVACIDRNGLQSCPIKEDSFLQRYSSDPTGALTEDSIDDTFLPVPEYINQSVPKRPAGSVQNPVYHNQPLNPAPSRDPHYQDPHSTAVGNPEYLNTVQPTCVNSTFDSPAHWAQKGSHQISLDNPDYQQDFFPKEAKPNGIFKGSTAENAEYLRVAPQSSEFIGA
Receptor tyrosine-protein kinase erbB-2, sequence (P04626 whole entry): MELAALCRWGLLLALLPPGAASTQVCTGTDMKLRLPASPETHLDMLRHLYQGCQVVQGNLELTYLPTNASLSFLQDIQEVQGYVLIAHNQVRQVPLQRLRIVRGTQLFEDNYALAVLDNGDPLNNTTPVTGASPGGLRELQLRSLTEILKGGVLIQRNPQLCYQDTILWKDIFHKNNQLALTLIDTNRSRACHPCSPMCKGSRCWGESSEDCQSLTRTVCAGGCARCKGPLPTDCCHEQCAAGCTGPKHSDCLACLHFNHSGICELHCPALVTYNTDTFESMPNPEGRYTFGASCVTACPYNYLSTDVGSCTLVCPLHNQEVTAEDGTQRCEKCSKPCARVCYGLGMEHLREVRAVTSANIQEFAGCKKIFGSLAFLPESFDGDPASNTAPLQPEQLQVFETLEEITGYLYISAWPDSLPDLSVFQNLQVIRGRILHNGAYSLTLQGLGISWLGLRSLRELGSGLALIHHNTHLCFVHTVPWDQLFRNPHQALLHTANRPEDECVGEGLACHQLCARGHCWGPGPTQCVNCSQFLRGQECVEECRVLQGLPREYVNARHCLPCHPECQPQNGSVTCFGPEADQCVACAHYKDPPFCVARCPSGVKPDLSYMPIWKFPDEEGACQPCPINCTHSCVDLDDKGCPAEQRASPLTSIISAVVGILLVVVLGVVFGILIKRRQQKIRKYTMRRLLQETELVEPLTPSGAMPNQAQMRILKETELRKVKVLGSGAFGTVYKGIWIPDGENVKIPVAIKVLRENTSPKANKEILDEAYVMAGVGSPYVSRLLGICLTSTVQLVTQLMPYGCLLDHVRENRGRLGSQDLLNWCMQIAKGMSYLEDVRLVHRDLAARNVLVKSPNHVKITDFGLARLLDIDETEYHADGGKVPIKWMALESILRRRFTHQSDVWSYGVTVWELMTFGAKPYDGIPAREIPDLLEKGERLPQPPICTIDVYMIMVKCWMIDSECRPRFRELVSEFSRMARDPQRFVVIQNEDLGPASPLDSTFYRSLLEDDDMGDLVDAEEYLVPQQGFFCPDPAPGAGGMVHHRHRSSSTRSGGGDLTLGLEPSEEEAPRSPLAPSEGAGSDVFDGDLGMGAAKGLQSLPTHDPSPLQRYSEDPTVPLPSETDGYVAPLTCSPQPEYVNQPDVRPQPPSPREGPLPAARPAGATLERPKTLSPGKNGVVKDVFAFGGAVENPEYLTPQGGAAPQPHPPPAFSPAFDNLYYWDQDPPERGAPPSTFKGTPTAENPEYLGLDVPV
Epidermal growth factor receptor (Homo sapiens, UniProt P00533), sequence (P00533 whole entry): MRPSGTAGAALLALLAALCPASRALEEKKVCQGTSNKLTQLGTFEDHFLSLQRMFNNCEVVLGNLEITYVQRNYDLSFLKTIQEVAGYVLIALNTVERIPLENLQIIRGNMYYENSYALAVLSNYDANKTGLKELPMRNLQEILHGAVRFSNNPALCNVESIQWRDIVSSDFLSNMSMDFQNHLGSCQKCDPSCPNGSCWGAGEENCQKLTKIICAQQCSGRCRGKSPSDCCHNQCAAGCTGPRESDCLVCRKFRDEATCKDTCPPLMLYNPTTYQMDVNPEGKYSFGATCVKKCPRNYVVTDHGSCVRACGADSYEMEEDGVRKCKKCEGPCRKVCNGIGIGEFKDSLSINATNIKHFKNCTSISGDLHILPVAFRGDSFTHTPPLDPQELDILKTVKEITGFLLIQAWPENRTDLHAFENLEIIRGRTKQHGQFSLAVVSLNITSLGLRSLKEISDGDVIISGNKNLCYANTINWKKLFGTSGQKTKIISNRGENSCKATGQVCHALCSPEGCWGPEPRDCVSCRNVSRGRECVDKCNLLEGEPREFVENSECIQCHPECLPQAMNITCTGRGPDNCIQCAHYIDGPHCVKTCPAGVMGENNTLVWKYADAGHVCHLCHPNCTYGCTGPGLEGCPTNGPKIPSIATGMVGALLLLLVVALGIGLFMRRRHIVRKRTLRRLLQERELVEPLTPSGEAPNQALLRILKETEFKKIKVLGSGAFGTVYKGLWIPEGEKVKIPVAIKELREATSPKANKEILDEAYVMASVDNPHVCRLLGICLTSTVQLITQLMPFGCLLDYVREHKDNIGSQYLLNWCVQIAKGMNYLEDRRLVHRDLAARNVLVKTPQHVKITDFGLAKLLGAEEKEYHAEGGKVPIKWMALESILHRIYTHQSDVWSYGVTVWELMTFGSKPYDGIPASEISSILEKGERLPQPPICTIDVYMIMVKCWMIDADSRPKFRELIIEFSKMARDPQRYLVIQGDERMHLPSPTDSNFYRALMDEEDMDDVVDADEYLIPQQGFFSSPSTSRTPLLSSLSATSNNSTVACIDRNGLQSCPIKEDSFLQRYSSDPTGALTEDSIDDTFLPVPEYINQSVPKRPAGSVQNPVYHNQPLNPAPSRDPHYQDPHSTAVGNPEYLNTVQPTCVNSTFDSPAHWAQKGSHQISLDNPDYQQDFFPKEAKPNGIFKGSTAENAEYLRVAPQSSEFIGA

SMILES: CN(C)C/C=C(/F)C(=O)Nc1cc2c(Nc3ccc(F)c(Cl)c3)ncnc2cc1O[C@H]1CCOC1
- IC50 [1]: 25.8 nM
- inhibition at 10 µM (hERG (KCNH2) [2]): 39.5%
- IC50 (NCI-H1975 [3]): 1530 nM
- IC50 (A-431): 3060 nM
- IC50 [4]: 97.1 nM
- inhibition at 1 µM (hERG (KCNH2) [5]): 6.37%

SMILES: COc1cccc2c1C(=O)c1c(O)c3c(c(O)c1C2=O)C[C@@](O)(C(=O)CO)C[C@@H]3O[C@H]1C[C@H](N)[C@H](O)[C@H](C)O1 [DOXORUBICIN]
- inhibition of growth at 5 µM (SW-620): 79.8%

SMILES: O=C(Nc1cc2c(Nc3ccc(F)c(Cl)c3)ncnc2cc1O[C@H]1CCOC1)/C(F)=C/CN1CCCCC1
- IC50 [1]: 16.4 nM
- IC50 (NCI-H1975 [3]): 290 nM
- IC50 (A-431): 1560 nM
- IC50 [6]: 2.6 nM

SMILES: COc1cc2ncnc(Nc3cccc(Br)c3)c2cc1NC(=O)/C(F)=C/CN(C)C
- IC50 [1]: 8.3 nM
- IC50 (NCI-H1975 [3]): 3300 nM
- IC50 (A-431): 2100 nM
- IC50 [6]: 2.6 nM

SMILES: O=C(Nc1cc2c(Nc3ccc(F)c(Cl)c3)ncnc2cc1O[C@H]1CCOC1)/C(F)=C\CN1CCCCC1
- IC50 (NCI-H1975 [3]): 710 nM
- IC50 (A-431): 1800 nM
- IC50 [6]: 2.55 nM

SMILES: CCOc1cc2ncnc(Nc3ccc(OCc4ccccn4)c(Cl)c3)c2cc1NC(=O)/C(F)=C/CN(C)C
- Kp at 6 h [7]: 0.29
- CL/F [8]: 20 mL/min/kg
- IC50 [1]: 3.77 nM
- microsomal CLint at 1 µM [9]: 27 µL/min/mg
- Cmax [10]: 2660 nM
- inhibition at 10 µM (hERG (KCNH2) [2]): 3.06%
- bioavailability [11]: 89.4%
- IC50 (A-431): 340 nM
- microsomal CLint at 1 µM [12]: 47 µL/min/mg
- AUC(0-inf) [13]: 16.6 µM·h
- IC50 (Cytochrome P450 2C19): > 10000 nM
- IC50 [4]: 1.38 nM
- T/C (NCI-H1975 [14]): 15.6%
- IC50 [6]: 0.18 nM
- inhibition at 1 µM (hERG (KCNH2) [5]): 0%
- Kp at 6 h [15]: 11
- microsomal CLint at 1 µM [16]: 97 µL/min/mg
- Vz (Mus musculus): 3.94 L/kg
- microsomal CLint at 1 µM [17]: 95 µL/min/mg
- IC50 (Cytochrome P450 2C9): > 10000 nM
- IC50 (Cytochrome P450 3A4): > 10000 nM
- IC50 (Cytochrome P450 1A2): > 10000 nM
- microsomal CLint at 1 µM [18]: 33 µL/min/mg
- IC50 (Cytochrome P450 2D6): > 10000 nM

SMILES: CN(C)C/C=C(\F)C(=O)Nc1cc2c(Nc3ccc(F)c(Cl)c3)ncnc2cc1O[C@H]1CCOC1
- Kp at 6 h [7]: 0.79
- CL/F [8]: 30 mL/min/kg
- IC50 [1]: 5.52 nM
- T/C (NCI-H1975 [19]): 9.4%
- microsomal CLint at 1 µM [9]: 2 µL/min/mg
- Cmax [10]: 940 nM
- T/C (NCI-H1975 [20]): 42.5%
- inhibition at 10 µM (hERG (KCNH2) [2]): 14.8%
- inhibition of growth at 5 µM (SW-620): 11.5%
- IC50 (NCI-H1975 [3]): 1240 nM
- bioavailability [11]: 84.7%
- IC50 (A-431): 130 nM
- microsomal CLint at 1 µM [12]: 12 µL/min/mg
- AUC(0-inf) [13]: 10.4 µM·h
- inhibition (NCI-H1975 [21]): Dose-dependent effect
- IC50 (Cytochrome P450 2C19): > 10000 nM
- IC50 [4]: 149 nM
- T/C (NCI-H1975 [14]): 19.5%
- Activity (NCI-H1975 [22]): Non-toxic
- inhibition at 1 µM (hERG (KCNH2) [5]): 0%
- Kp at 6 h [15]: 25
- microsomal CLint at 1 µM [16]: 31 µL/min/mg
- Vz (Mus musculus): 9.69 L/kg
- microsomal CLint at 1 µM [17]: 39 µL/min/mg
- IC50 (Cytochrome P450 2C9): > 10000 nM
- IC50 (Cytochrome P450 3A4): > 10000 nM
- IC50 (Cytochrome P450 1A2): > 10000 nM
- microsomal CLint at 1 µM [18]: 14 µL/min/mg
- IC50 (Cytochrome P450 2D6): > 10000 nM

SMILES: CCOc1cc2ncnc(Nc3ccc(Oc4ccc(C)nc4)c(Cl)c3)c2cc1NC(=O)/C(F)=C\CN1CCCCC1
- IC50 (NCI-H1975 [3]): 6420 nM
- IC50 (A-431): 24800 nM
- IC50 [6]: 39.2 nM

SMILES: O=C(Nc1cc2c(Nc3ccc(F)c(Cl)c3)ncnc2cc1O[C@H]1CCOC1)/C(F)=C/CN1CCOCC1
- inhibition at 10 µM (hERG (KCNH2) [2]): 11.1%
- IC50 (NCI-H1975 [3]): 4370 nM
- IC50 (A-431): 11500 nM
- IC50 [4]: 1570 nM
- inhibition at 1 µM (hERG (KCNH2) [5]): 0.94%

SMILES: CCOc1cc2ncnc(Nc3ccc(OCC4CC4)c(Cl)c3)c2cc1NC(=O)/C(F)=C/CN(C)C
- IC50 [1]: 3.5 nM
- IC50 (NCI-H1975 [3]): 1190 nM
- IC50 (A-431): 750 nM
- IC50 [6]: 3.6 nM

SMILES: COc1cc2ncnc(Nc3ccc(OCc4cccc(F)c4)c(Cl)c3)c2cc1NC(=O)/C(F)=C/CN(C)C
- IC50 [1]: 2.1 nM
- IC50 (NCI-H1975 [3]): 2060 nM
- IC50 (A-431): 4020 nM
- IC50 [6]: 1.56 nM

SMILES: O=C(Nc1cc2c(Nc3ccc(F)c(Cl)c3)ncnc2cc1O[C@H]1CCOC1)/C(F)=C\CN1CCOCC1
- IC50 (NCI-H1975 [3]): 3010 nM
- IC50 (A-431): 10900 nM
